Reference: ChEMBL document CHEMBL4325893, “Synthesis and antibacterial profiles of targeted triclosan derivatives” (2019)
≈ marks a conversion by molar mass, not a printed value.

Experiments:
Escherichia coli [1] = assay: Antibacterial activity against Escherichia coli ATCC 11775 after 18 hrs; type: functional
In short: (§1)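 Broth microdilution in Nutrient Broth No. 2; stocks in ethanol diluted to 0.01–128 µg/ml (triclosan) or 0.25–256 µg/ml (glycosides). Overnight 37 °C NB2 cultures diluted 1 in 10^4 in saline and added to the dilutions. Incubation at 37 °C with agitation, OD read every 15 min; MIC is the lowest concentration preventing any OD rise after 18 h.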

Streptococcus pneumoniae = assay: Antibacterial activity against Streptococcus pneumoniae ATCC 49619 after 18 hrs; type: functional; conditions: ATCC 49619, 18 h
In short: (§2)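 Broth microdilution in Nutrient Broth No. 2. Ethanol stocks were diluted in broth to 0.01–128 µg/ml for triclosan and 0.25–256 µg/ml for glycosides. Overnight 37°C NB2 cultures were diluted 1 in 10^4 in saline and added to the wells. Plates were incubated at 37°C with OD read every 15 min after agitation. MIC was the lowest concentration giving no OD increase at 18 h.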

Escherichia hermannii = assay: Antibacterial activity against Escherichia hermannii 33650 after 18 hrs; type: functional; conditions: Atlantibacter hermannii, 33650, 18 h; in short: as §1
Citrobacter freundii [2] = assay: Antibacterial activity against Citrobacter freundii OCC 851 after 18 hrs; type: functional; conditions: OCC 851, 18 h; in short: as §1
[3] = Antibacterial activity against Salmonella enterica subspecies enterica serotype Virchow NCTC 5742 after 18 hrs; type: functional, Salmonella enterica subsp. enterica serovar Virchow; conditions: NCTC 5742, 18 h; in short: as §1
Staphylococcus aureus [4] = assay: Antibacterial activity against Staphylococcus aureus ATCC 29213 after 18 hrs; type: functional; conditions: ATCC 29213, 18 h; in short: as §1
[5] = tested on: Staphylococcus saprophyticus; assay: Antibacterial activity against Staphylococcus saprophyticus ATCC 15305 after 18 hrs; type: functional; conditions: ATCC 15305, 18 h; in short: as §2
Bacillus cereus = assay: Antibacterial activity against Bacillus cereus ATCC 14579 after 18 hrs; type: functional; conditions: ATCC 14579, 18 h; in short: as §1
Streptococcus pyogenes = assay: Antibacterial activity against Streptococcus pyogenes ATCC 19615 after 18 hrs; type: functional; conditions: ATCC 19615, 18 h; in short: as §2
[6] = tested on: Staphylococcus haemolyticus; assay: Antibacterial activity against Staphylococcus haemolyticus OCC 2223 after 18 hrs; type: functional; conditions: OCC 2223, 18 h; in short: as §2
Escherichia coli [7] = assay: Antibacterial activity against Escherichia coli ATCC 10536 after 18 hrs; type: functional; conditions: ATCC 10536, 18 h; in short: as §1
[8] = Antibacterial activity against Salmonella enterica subspecies enterica serotype Nottingham NCTC 7832 after 18 hrs; type: functional, Salmonella enterica subsp. enterica serovar Nottingham; conditions: NCTC 7832, 18 h; in short: as §1
Klebsiella pneumoniae = assay: Antibacterial activity against Klebsiella pneumoniae ATCC 10031 after 18 hrs; type: functional; conditions: ATCC 10031, 18 h; in short: as §1
Klebsiella aerogenes = assay: Antibacterial activity against Klebsiella aerogenes NCTC 8167 after 18 hrs; type: functional; conditions: NCTC 8167, 18 h; in short: as §1
[9] = Antibacterial activity against Salmonella enterica subspecies enterica serotype Arizonae OCC 706 after 18 hrs; type: functional, Salmonella enterica subsp. enterica serovar Arizonae; conditions: OCC 706, 18 h; in short: as §1
Streptococcus agalactiae = assay: Antibacterial activity against Streptococcus agalactiae OCC 182 after 18 hrs; type: functional; conditions: OCC 182, 18 h; in short: as §2
Enterococcus faecalis = assay: Antibacterial activity against Enterococcus faecalis ATCC 29212 after 18 hrs; type: functional; conditions: ATCC 29212, 18 h; in short: as §1
Cronobacter sakazakii = assay: Antibacterial activity against Cronobacter sakazakii 29544 after 18 hrs; type: functional; conditions: Cronobacter sakazakii, 29544, 18 h; in short: as §1
Salmonella typhimurium = assay: Antibacterial activity against Salmonella enterica subspecies enterica serotype typhimurium ATCC 14028 after 18 hrs; type: functional, Salmonella enterica subsp. enterica serovar Typhimurium; conditions: ATCC 14028, 18 h; in short: as §1
Enterococcus faecium = assay: Antibacterial activity against Enterococcus faecium ATCC 19434 after 18 hrs; type: functional; conditions: ATCC 19434, 18 h; in short: as §1
[10] = Antibacterial activity against Salmonella enterica subspecies enterica serotype Indiana OCC 597 after 18 hrs; type: functional, Salmonella enterica subsp. enterica serovar Indiana; conditions: OCC 597, 18 h; in short: as §1
[11] = tested on: Salmonella enterica subsp. enterica serovar Abony; assay: Antibacterial activity against Salmonella enterica subspecies enterica serotype Abony NCTC 6017 after 18 hrs; type: functional; conditions: NCTC 6017, 18 h; in short: as §1
Bacillus subtilis = assay: Antibacterial activity against Bacillus subtilis NCTC 10073 after 18 hrs; type: functional; conditions: NCTC 10073, 18 h; in short: as §1
Escherichia coli [12] = assay: Antibacterial activity against Escherichia coli NCTC 13216 after 18 hrs; type: functional; conditions: NCTC 13216, 18 h; in short: as §1
[13] = Antibacterial activity against Salmonella enterica subspecies enterica serotype Pullorum OCC 273 after 18 hrs; type: functional, Salmonella enterica subsp. enterica serovar Pullorum; conditions: OCC 273, 18 h; in short: as §1
Citrobacter freundii [14] = assay: Antibacterial activity against Citrobacter freundii 8090 after 18 hrs; type: functional; conditions: Citrobacter freundii, 8090, 18 h; in short: as §1
Pseudomonas aeruginosa = assay: Antibacterial activity against Pseudomonas aeruginosa ATCC 27853 after 18 hrs; type: functional; conditions: ATCC 27853, 18 h; in short: as §1
Staphylococcus aureus [15] = assay: Antibacterial activity against Staphylococcus aureus ATCC 9144 after 18 hrs; type: functional; conditions: ATCC 9144, 18 h; in short: as §1

SMILES: Oc1cc(Cl)ccc1Oc1ccc(Cl)cc1Cl [TRICLOSAN]
- MIC (Escherichia coli [1]): 0.1 to 0.5 mg/L (≈ 0.345 to 1.73 µM)
- MIC (Streptococcus pneumoniae): 1 mg/L (≈ 3.45 µM)
- MIC (Escherichia hermannii): 0.5 mg/L (≈ 1.73 µM)
- MIC (Citrobacter freundii [2]): 0.5 mg/L (≈ 1.73 µM)
- MIC [3]: 0.5 to 1 mg/L (≈ 1.73 to 3.45 µM)
- MIC (Staphylococcus aureus [4]): 0.01 mg/L (≈ 0.0345 µM)
- MIC [5]: 0.01 mg/L (≈ 0.0345 µM)
- MIC (Bacillus cereus): 2 mg/L (≈ 6.91 µM)
- MIC (Streptococcus pyogenes): 1 mg/L (≈ 3.45 µM)
- MIC [6]: 0.01 mg/L (≈ 0.0345 µM)
- MIC (Escherichia coli [7]): 0.1 to 0.5 mg/L (≈ 0.345 to 1.73 µM)
- MIC [8]: 0.5 to 1 mg/L (≈ 1.73 to 3.45 µM)
- MIC (Klebsiella pneumoniae): 0.1 mg/L (≈ 0.345 µM)
- MIC (Klebsiella aerogenes): 0.5 mg/L (≈ 1.73 µM)
- MIC [9]: 0.5 to 1 mg/L (≈ 1.73 to 3.45 µM)
- MIC (Streptococcus agalactiae): 4 mg/L (≈ 13.8 µM)
- MIC (Enterococcus faecalis): 8 mg/L (≈ 27.6 µM)
- MIC (Cronobacter sakazakii): 0.5 mg/L (≈ 1.73 µM)
- MIC (Salmonella typhimurium): 0.5 to 1 mg/L (≈ 1.73 to 3.45 µM)
- MIC (Enterococcus faecium): 4 mg/L (≈ 13.8 µM)
- MIC [10]: 0.5 to 1 mg/L (≈ 1.73 to 3.45 µM)
- MIC [11]: 0.5 to 1 mg/L (≈ 1.73 to 3.45 µM)
- MIC (Bacillus subtilis): 1 mg/L (≈ 3.45 µM)
- MIC (Escherichia coli [12]): 0.1 to 0.5 mg/L (≈ 0.345 to 1.73 µM)
- MIC [13]: 0.5 to 1 mg/L (≈ 1.73 to 3.45 µM)
- MIC (Citrobacter freundii [14]): 0.5 mg/L (≈ 1.73 µM)
- MIC (Pseudomonas aeruginosa): 32 mg/L (≈ 111 µM)
- MIC (Staphylococcus aureus [15]): 0.01 mg/L (≈ 0.0345 µM)
